rRNA inh HTS: reduced GFP signal of wild-type E. coli, primary screen, bacterial rRNA inhibitor project, GFP/RFP fluorescence, OD600, single point | E. coli WT GFP vs humanized-ribosome RFP mutants, 24 h; active compounds read low; DMSO median 0, no signal -100 | GFP signal change (wild-type ribosome), % (test concentration not listed) | 1.6% of 350,000 active;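 active means significant combined selectivity score with lowered wild-type GFP, culture density cut under 30%, mutant RFP and density less affected; inactive means any of these conditions unmet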
PGC1a acetyl inh: inhibitors of PGC1a acetylation signal, primary screen, cell-based, U2OS, AlphaScreen, inhibitor mode. AlphaScreen anti-acetyl-lysine; with virally co-expressed GCN5 acetyltransferase. inhibition, % at 15.6 µM. 0.17% of 350,000 active. AID 651687, 2012;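 active means every replicate shows inhibition of at least 40%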;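 further: 0% = neutral control wells and 100% = positive control wells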
PglD DTNB: C. jejuni PglD acetyltransferase inhibitors, primary screen, biochemical, DTNB colorimetric, single point. inhibition, % at 12.5 µM. purified PglD enzyme, DTNB colorimetric CoA detection. AID 602405, 2012. 0.098% of 360,000 active. UDP-N-acetylbacillosamine N-acetyltransferase PglD (Campylobacter jejuni); in the data active means inhibition above about 16%, passing the limit was not always enough
FN deposition inh: inhibitors of fibronectin matrix deposition, primary screen, AH1F cells, Alexa488-fibronectin fluorescence, plate reader | AH1F fibroblasts, overnight | inhibition, % at 12.6 µM | 0.086% of 350,000 active | AID 743247, 2014;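 active means mean inhibition across replicates of 30% or more, regardless of how many single replicates reach that level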;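 further: positive control wells lacked labelled fibronectin entirely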
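test system = AH1F fibroblasts assembling fluorescent fibronectin matrix | quantity = 10000 AH1F cells per well | buffer or medium = DMEM plus 2% serum, read in PBS | doses = single dose, pinned | incubation = 1 h cell attachment, overnight exposure to compound and label | detection = fluorescence at 485 nm excitation, 525 nm emission | read-out basis = inhibition from reduced deposited-fibronectin fluorescence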
DENV2 CPE rescue: inhibitors of DENV2 cytopathic effect, primary screen, cell-based, plate reader, single concentration. DENV2-infected cells, cytopathic effect rescue. CPE inhibition, % at 9.99 µM. 1.7% of 350,000 active. AID 651640, 2012; in the data active means CPE inhibition above about 20%, passing the limit was not always enough; tested in BHK-21 cells;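 further: 0% = median of neutral control wells and 100% = median of positive control wells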
Env fusion inh: inhibitors of HIV-1 Env-driven cell-cell fusion, primary screen, HeLa-JRFL effector, CEM21 target cells, luciferase | inhibition, % at 12.3 µM | 1.1% of 360,000 active;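 active means mean replicate inhibition score of at least 50 and every replicate individually at or above 50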;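 further: 0% = plate neutral controls and 100% = maraviroc near 300 nM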
* = called active by the depositor; ? = inconclusive; · = not tested or not shown; [ ] = another dose, or the depositor's remark. This is a sample that favours compounds with a hit; in the whole collection about 3.5% have one here.

SMILES | rRNA inh HTS | PGC1a acetyl inh | PglD DTNB | FN deposition inh | DENV2 CPE rescue | Env fusion inh
O=C(N[C@@H]1C=C[C@@H](CC(=O)N2CCC(Cc3ccccc3)CC2)O[C@@H]1CO)c1cnccn1 | -2.8 | -0.5 | -0.3 | -10.7 | 2.1 | ·
C[C@@H]1CN([C@@H](C)CO)C(=O)c2cc(C#Cc3ccccc3)cnc2O[C@@H]1CN(C)C(=O)CN(C)C | 2.8 | 1.3 | 2.3 | 4.4 | ? | -6.2[16.7 µM]
CC(C)(C)OC(=O)N1CCC[C@@H]1C(=O)NCc1ccccc1 | 13.6 | · | · | 11.5 | 0.0 | 28.0
O=C(COc1ccc(Cl)cc1Cl)N1CCCN(C(=O)COc2ccc(Cl)cc2Cl)CC1 | · | 4.6 | -1.0 | 0.4 | · | 83.5*
O=C(Nc1nc(COc2ccccc2)cs1)C12CC3CC(CC(C3)C1)C2 | · | -1.8 | 10.7 | -6.4 | · | 67.6*
COc1ccc(N2CCN(CC(=O)Nc3ccccc3C(=O)NC(C)c3ccccc3)CC2)cc1 (stereo not given) | -13.7 | -10.6 | 2.2 | -4.1 | -6.2 | 7.2
COC(=O)C[C@@H]1CC[C@H]2[C@H](COc3ccc(NC(=O)c4cccc(F)c4)cc3C(=O)N2C)O1 | -4.0 | 2.1 | -0.1 | 4.0 | 1.1 | -1.9[16.7 µM]
O=C(CN(Cc1ccccc1)S(=O)(=O)c1ccc(F)cc1)NCCC1=CCCCC1 | · | · | 1.8 | -4.3 | · | 109.3*
Cc1ccc(S(=O)(=O)N(C)C[C@H]2Oc3c(NS(C)(=O)=O)cccc3C(=O)N([C@H](C)CO)C[C@H]2C)cc1 | -5.0 | -2.7 | -0.5 | -0.3 | 11.6 | -15.0[16.7 µM]
Cc1ccc(C2=NC3(CCCCC3)NC2=S)cc1 | 9.4 | · | · | 4.8 | 22.3* | ·
Cc1cccc(N2CCN(C(C(=O)NCc3ccccc3)c3ccco3)CC2)c1C (stereo not given) | -38.8 | · | · | -3.7 | 2.7 | 14.5
Cc1noc(C)c1NC(=O)Nc1cccc2c1O[C@H](CN(C)Cc1ccc(C(=O)O)cc1)[C@H](C)CN([C@H](C)CO)C2=O | 1.2 | 21.6 | -2.1 | · | -1.1 | ·
CSc1nsc(SC)c1NC(=O)Nc1ccccc1C | 25.0 | 103.3* | · | 6.7 | · | -6.9
C=CCn1c(CCSCc2ccc(OC)c(C)c2)n[nH]c1=S | -18.6* | 4.0 | -0.9 | -5.3 | 0.0 | 7.5
CO[C@@H]1CN(C)C(=O)c2ccc(NC(=O)c3nc4ccccc4s3)cc2OC[C@H](C)N(Cc2cncnc2)C[C@H]1C | -6.3 | -6.1 | -2.1 | 4.1 | -1.9 | ·
CCCOc1ccc(C2C(=O)N(C3CCCCCC3)CC(=O)N2Cc2ccco2)cc1OC (stereo not given) | · | -20.5 | 1.4 | 9.2 | · | 58.5*
CCOC(=O)N1CCC(n2c(SCC(=O)OCc3ccccc3)nc3ccsc3c2=O)CC1 | · | -19.9 | -2.2 | -4.1 | · | 96.5*
COc1ccc(S(=O)(=O)N2CCOCC2)cc1NC(=O)Cc1sc(C)nc1-c1ccc(F)cc1 | -5.2 | 1.1 | 0.0 | 5.1 | ? | 11.4
COc1ccc(CNC(=O)[C@@H](NC(=O)C2CCN(S(=O)(=O)c3ccccc3)CC2)C(C)C)cc1 | 5.8 | 0.7 | 5.1 | -4.7 | 6.9 | -7.0
C[C@@H]1CCCCO[C@H](CN(C)S(=O)(=O)c2ccccc2)[C@@H](C)CN([C@H](C)CO)C(=O)c2cc(NS(=O)(=O)c3cccs3)ccc2O1 | 0.8 | -2.3 | -0.2 | 5.2 | · | -11.6[16.7 µM]
Cc1ccc(-n2cc(CNCCCn3cccn3)c(-c3cccc(C)c3)n2)cc1 | -14.9 | -9.2 | 1.5 | -4.3 | 0.9 | 26.4
CC1CCc2sc3ncn4nc(C(=O)NCc5ccco5)nc4c3c2C1 (stereo not given) | · | 6.9 | · | -1.6 | · | -35.5
O=C(C[C@H]1CC[C@H](NS(=O)(=O)c2cccc(F)c2)[C@H](CO)O1)N1CCCCC1 | 2.2 | 1.5 | 2.6 | 2.6 | 1.6 | -33.7[16.7 µM]
O=C(c1ccco1)N1CCCC(c2nc(-c3ccc(S(=O)(=O)NCc4ccccc4)cc3)no2)C1 (stereo not given) | · | 2.9 | · | · | · | 65.0*
C[C@@H]1CN([C@@H](C)CO)C(=O)CCCn2cc(nn2)CO[C@@H]1CN(C)Cc1cccc(C(=O)O)c1 | 1.3 | 7.9 | 0.7 | -8.0 | 30.4* | ·
SMILES | rRNA inh HTS | PGC1a acetyl inh | PglD DTNB | FN deposition inh | DENV2 CPE rescue | Env fusion inh
O=C(Cn1cnc2ccccc21)c1ccc(Br)cc1 | -28.5* | 2.4 | 1.3 | -25.0 | · | -13.7
Cc1ccc(S(=O)(=O)N(C)CC(=O)NCCCc2ccccc2)cc1 | -24.2* | -17.0 | -2.5 | -0.4 | 1.6 | -1.3
COCC(=O)N1CC2(C1)[C@H](c1ccccc1)[C@H](CO)N2C(=O)c1cccnc1 | 2.8 | 4.4 | · | · | -4.0 | ·
CCCCn1c(CN(C)Cc2ccccc2)nc2c1c(=O)n(C)c(=O)n2C | · | · | 1.3 | · | · | 72.3*
C[C@@H]1CCCCO[C@H](CN(C)S(=O)(=O)c2ccccc2)[C@H](C)CN([C@@H](C)CO)C(=O)c2cc(NC(=O)NC3CCCCC3)ccc2O1 | -3.3 | -3.4 | -2.5 | 8.2 | 1.4 | 27.2[16.7 µM]
C/C=C/C=C/C(=O)N1CC2(CC(c3cccc(NC(=O)/C=C/C)c3)=NO2)C[C@@H]1C(N)=O (stereo not given in full) | 3.4 | · | 2.0 | -14.7 | 29.4* | 24.4
O=S(=O)(NCc1cc(-c2ccccc2)no1)c1ccccc1 | -23.0* | -11.4 | · | 7.8 | 1.0 | 15.2
C=CCOC(=O)C1=C[C@@H](c2coc3ccccc3c2=O)C[C@@H](OCc2ccc(CO)cc2)O1 | -11.8 | -32.8 | -0.8 | 7.3 | 2.9 | 27.7
C[C@@H]1CN([C@H](C)CO)C(=O)Cc2cc(NC(=O)NC3CCCCC3)ccc2O[C@H]1CN(C)S(=O)(=O)c1cn(C)cn1 | 3.1 | 3.6 | 0.1 | · | 1.0 | -1.8[16.7 µM]
CCOc1ccccc1N(CC(=O)Nc1cccc(OC)c1)S(=O)(=O)c1ccccc1 | -6.7 | -2.5 | -5.6 | -5.7 | -4.3 | 15.8
CCC(C)(C)c1ccc(OCCCC[n+]2cccc(C)c2)c(C(C)(C)CC)c1 | -59.5 | · | · | 17.5 | -9.6 | 129.2*
C[C@H]1CN([C@@H](C)CO)C(=O)c2ccccc2-c2ccccc2CO[C@@H]1CN(C)Cc1ccncc1 | -4.0 | -5.6 | 2.5 | -9.2 | -4.5 | 10.9[16.7 µM]
COc1ccc(Nc2ccc(S(=O)(=O)N3CCCCC3)cc2[N+](=O)[O-])cc1Cl | 1.8 | -3.0 | -0.2 | 2.4 | 40.7* | ·
CCCNC(=O)[C@@]1(C)c2ccccc2C(=O)N(Cc2ccc(OC(F)(F)F)cc2)[C@H]1c1ccc(CO)cc1 | · | -14.5 | -2.5 | · | 20.1* | -31.0[16.7 µM]

Compound activity as filed in PubChem.
